Test results from ChEMBL document CHEMBL5346918, “Design, synthesis and biological evaluation of Nucleosidic CD99 inhibitors that selectively reduce Ewing sarcoma viability” (Eur J Med Chem, 2023).
Active and inactive are the calls of the source. The rule behind the calls is not given here.

Assays:
[1] = Cytotoxicity against human A4573 cells assessed as reduction in cell viability incubated for 48 hrs by CellTiter-Blue reagent based […] assay; assay type: functional; conditions: A4573, 48 h
Summary of the method: (§1)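 Cells seeded and grown to 60–80% confluency (usually 18–24 h), then treated 48 h with a range of concentrations prepared in each line's medium. CellTiter-Blue reagent added at the end of treatment and incubated 3–5 h at 37 °C, 5% CO₂. Fluorescence read at 560 nm excitation and 590 nm emission. IC50 from nonlinear regression, log(inhibitor) vs. normalized response.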

TC-32 [2] = test: Cytotoxicity against human TC-32 cells assessed as reduction in cell viability incubated for 48 hrs by CellTiter-Blue reagent based […] assay; assay type: functional; conditions: TC-32, 48 h; summary of the method: as §1
[3] = Cytotoxicity against human TC71 cells assessed as reduction in cell viability incubated for 48 hrs by CellTiter-Blue reagent based […] assay; assay type: functional; conditions: TC-71, 48 h; summary of the method: as §1
SAOS-2 = test: Cytotoxicity against human SAOS-2 cells assessed as reduction in cell viability incubated for 48 hrs by CellTiter-Blue reagent based […] assay; assay type: functional; conditions: SAOS-2, 48 h; summary of the method: as §1
U2OS [4] = test: Cytotoxicity against human U2OS cells assessed as reduction in cell viability incubated for 48 hrs by CellTiter-Blue reagent based […] assay; assay type: functional; summary of the method: as §1
[5] = Cytotoxicity against human COG-E-352 cells assessed as reduction in cell viability incubated for 48 hrs by CellTiter-Blue reagent based […] assay; assay type: functional; conditions: COG-E-352, 48 h
Summary of the method: (§2)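 Cells grown in their own media at 37 °C, 5% CO2, mycoplasma-tested. At 60–80% confluency, treated 48 h with a range of concentrations made in medium. CellTiter-Blue added for 3–5 h at 37 °C, fluorescence read at ex 560/em 590 nm. IC50 from nonlinear regression (log(inhibitor) vs normalized response); mean ± SD of duplicate or triplicate determinations.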

[6] = Cytotoxicity against human MHH-ES cells assessed as reduction in cell viability incubated for 48 hrs by CellTiter-Blue reagent based […] assay; assay type: functional
[7] = Cytotoxicity against human SK-ES cells assessed as reduction in cell viability incubated for 48 hrs by CellTiter-Blue reagent based […] assay; assay type: functional; summary of the method: as §2
[8] = Cytotoxicity against human STA-ET-7.2 cells assessed as reduction in cell viability incubated for 48 hrs by CellTiter-Blue reagent based […] assay; assay type: functional; conditions: STA-ET-7.2, 48 h
RD = test: Cytotoxicity against human RD cells assessed as reduction in cell viability incubated for 48 hrs by CellTiter-Blue reagent based […] assay; assay type: functional; summary of the method: as §2
SJRH30 = test: Cytotoxicity against human Rh30 cells assessed as reduction in cell viability incubated for 48 hrs by CellTiter-Blue reagent based […] assay; assay type: functional; conditions: SJRH30, 48 h
143B = test: Cytotoxicity against human 143B cells assessed as reduction in cell viability incubated for 48 hrs by CellTiter-Blue reagent based […] assay; assay type: functional; summary of the method: as §2
HOS = test: Cytotoxicity against human HOS cells assessed as reduction in cell viability incubated for 48 hrs by CellTiter-Blue reagent based […]; assay type: functional; summary of the method: as §2
[9] = Cytotoxicity against human MG-63.3 cells assessed as reduction in cell viability incubated for 48 hrs by CellTiter-Blue reagent based […] assay; assay type: functional; conditions: MG-63.3, 48 h; summary of the method: as §2
A 172 = test: Cytotoxicity against human A-172 cells assessed as reduction in cell viability incubated for 48 hrs by CellTiter-Blue reagent based […] assay; assay type: functional; conditions: A 172, 48 h; summary of the method: as §2
U-87 MG = test: Cytotoxicity against human U-87 MG cells assessed as reduction in cell viability incubated for 48 hrs by CellTiter-Blue reagent based […] assay; assay type: functional, U-87MG ATCC; summary of the method: as §2
A549 = test: Cytotoxicity against human A549 cells assessed as reduction in cell viability incubated for 48 hrs by CellTiter-Blue reagent based […] assay; assay type: functional; conditions: A549, 48 h
[10] = Cytotoxicity against human HEK293 cells assessed as reduction in cell viability incubated for 48 hrs by CellTiter-Blue reagent based […] assay; assay type: toxicity; summary of the method: as §2
HeLa = test: Cytotoxicity against human HeLa cells assessed as reduction in cell viability incubated for 48 hrs by CellTiter-Blue reagent based […] assay; assay type: functional; summary of the method: as §2
PC-3 = test: Cytotoxicity against human PC-3 cells assessed as reduction in cell viability incubated for 48 hrs by CellTiter-Blue reagent based […] assay; assay type: functional; conditions: PC-3, 48 h; summary of the method: as §2
CD99 antigen [11] = molecular target: T1, CD99 antigen (Homo sapiens, UniProt P14209); test: Binding affinity to N-terminal biotin-tagged recombinant human CD99 extracellular domain (23 to 122 residues) expressed in Escherichia coli BL21(DE3) by surface plasmon resonance analysis
T1 sequence (P14209 whole entry): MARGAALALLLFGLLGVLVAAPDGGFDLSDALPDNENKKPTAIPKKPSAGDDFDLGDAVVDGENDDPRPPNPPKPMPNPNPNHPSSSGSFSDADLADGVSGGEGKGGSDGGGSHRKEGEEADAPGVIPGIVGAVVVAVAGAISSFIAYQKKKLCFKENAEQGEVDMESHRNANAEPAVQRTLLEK
Summary of the method: (§3)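 Bacterially expressed recombinant CD99 extracellular domain amine-coupled to CM5 chip (10 mM sodium acetate pH 4.0, ~3500 RU). Analytes injected at various concentrations in PBS-P pH 7.4 + 1% DMSO at 50 μL/min. Contact time 60 s, dissociation 300 s, regeneration with 15 s H3PO4 pulse. Duplicate injections; sensorgrams fitted to 1:1 kinetic model.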

[12] = molecular target: T2, CD99 antigen (Homo sapiens) (UniProt P14209); test: Binding affinity to N-terminal biotin-tagged recombinant human CD99 extracellular domain (23 to 122 residues) expressed in Escherichia coli BL21(DE3) assessed as association rate constant by surface plasmon resonance analysis; summary of the method: as §3
T2 sequence (whole entry): T1 sequence (P14209 whole entry)

CD99 antigen [13] = molecular target: T1, CD99 antigen; test: Binding affinity to N-terminal biotin-tagged recombinant human CD99 extracellular domain (23 to 122 residues) expressed in Escherichia coli BL21(DE3) assessed as dissociation rate constant by surface plasmon resonance analysis; summary of the method: as §3
[14] = molecular target: T2, CD99 antigen (Homo sapiens); test: Binding affinity to CD99 in human TC71 cells assessed as protein stabilization at 80 uM incubated for 30 mins and measured at 51 to 99 degC by CETSA analysis; assay type: cell-based
Summary of the method: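 TC-71 cell lysate mixed with compound at 80 μM final, aliquots heated at various temperatures; thermally stable CD99 remaining in solution detected by western blot with anti-CD99 antibody and quantified by densitometry relative to untreated lysate.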

TC-32 [15] = test: Induction of apoptosis in human TC-32 cells assessed as PARP cleavage at 4 to 16 uM incubated for 48 hrs by western blot analysis; assay type: functional, cell-based; conditions: dose 4-16 µM
Summary of the method: (§4)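 TC-32 cells treated 48 h at 4, 8 or 16 μM; total lysates immunoblotted for cleaved PARP and cleaved caspase 3, actin as loading and normalization control; ECL imaging with densitometry.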

TC-32 [16] = test: Induction of apoptosis in human TC-32 cells assessed as caspase-3 cleavage at 4 to 16 uM incubated for 48 hrs by western blot analysis; assay type: functional, cell-based; conditions: dose 4-16 µM; summary of the method: as §4
U2OS [17] = test: Induction of apoptosis in human U2OS cells assessed as PARP cleavage at 4 to 16 uM incubated for 48 hrs by western blot analysis; assay type: functional, cell-based; conditions: dose 4-16 µM
Summary of the method: (§5)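 U-2 OS cells treated 48 h at 4, 8 or 16 μM; total lysates immunoblotted for cleaved PARP and cleaved caspase 3, actin as loading and normalization control.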

U2OS [18] = test: Induction of apoptosis in human U2OS cells assessed as caspase-3 cleavage at 4 to 16 uM incubated for 48 hrs by western blot analysis; assay type: functional, cell-based; conditions: dose 4-16 µM; summary of the method: as §5
TC-32 [19] = test: Induction of apoptosis in human TC-32 cells assessed as increase in hypodiploid subG1 population at 4 to 16 uM incubated for 48 hrs by propidium iodide staining based flow cytometry; assay type: functional, cell-based; conditions: dose 4-16 µM
Summary of the method: (§6)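 Cells treated 48 h at 4, 8 or 16 μM, then adherent and floating cells pooled, fixed in ice-cold 70% ethanol 1 h, treated with RNase A 100 μg/mL, stained with propidium iodide 50 μg/mL for 1 h on ice. Sub-G1 fraction measured by flow cytometry.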

U2OS [20] = test: Induction of apoptosis in human U2OS cells assessed as increase in hypodiploid subG1 population at 4 to 16 uM incubated for 48 hrs by propidium iodide staining based flow cytometry; assay type: functional, cell-based; conditions: dose 4-16 µM; summary of the method: as §6
TC-32 [21] = test: Induction of apoptosis in human TC-32 cells assessed as PARP cleavage at 10 to 40 uM incubated for 48 hrs by western blot analysis; assay type: functional, cell-based; conditions: dose 10-40 µM
Summary of the method: (§7)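 Cells treated 48 h with three concentrations per agent (0.1, 0.2 or 0.4 μM for one; 10, 20 or 40 μM for another). Total cell lysates immunoblotted for PARP and caspase 3 and their cleaved products. Actin used as loading control and for normalization. ECL signal imaged on PVDF, bands quantified by densitometry.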

TC-32 [22] = test: Induction of apoptosis in human TC-32 cells assessed as caspase-3 cleavage at 10 to 40 uM incubated for 48 hrs by western blot analysis; assay type: functional, cell-based; conditions: dose 10-40 µM; summary of the method: as §7
U2OS [23] = test: Induction of apoptosis in human U2OS cells assessed as PARP cleavage at 10 to 40 uM incubated for 48 hrs by western blot analysis; assay type: functional, cell-based; conditions: dose 10-40 µM; summary of the method: as §7
U2OS [24] = test: Induction of apoptosis in human U2OS cells assessed as caspase-3 cleavage at 10 to 40 uM incubated for 48 hrs by western blot analysis; assay type: functional, cell-based; conditions: dose 10-40 µM; summary of the method: as §7
TC-32 [25] = test: Induction of apoptosis in human TC-32 cells assessed as increase in hypodiploid subG1 population at 10 to 40 uM incubated for 48 hrs by propidium iodide staining based flow cytometry; assay type: functional, cell-based; conditions: dose 10-40 µM
Summary of the method: (§8)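 Treatment same as the apoptosis blots (48 h; 0.1–0.4 μM or 10–40 μM). Adherent cells trypsinized and pooled with floating cells, then washed in PBS. Fixed in ice-cold 70% ethanol 1 h on ice, rehydrated, RNase A 100 μg/mL. Stained with propidium iodide at 50 μg/mL final for 1 h on ice. Sub-G1 fraction read by flow cytometry.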

U2OS [26] = test: Induction of apoptosis in human U2OS cells assessed as increase in hypodiploid subG1 population at 10 to 40 uM incubated for 48 hrs by propidium iodide staining based flow cytometry; assay type: functional, cell-based; conditions: dose 10-40 µM; summary of the method: as §8
TC-32 [27] = test: Inhibition of DNA synthesis in human TC-32 cells assessed as induction of DNA damage by measuring gammaH2AX phosphorylation at 20 to 80 uM incubated for 6 hrs by western blot analysis; assay type: toxicity, cell-based; conditions: tc-32, 6 h, dose 20-80 µM
Summary of the method: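 TC-32 cells treated 6 h at 20, 40 or 80 μM. Total lysates immunoblotted for H2A.X and Ser139-phosphorylated γH2A.X. Actin used as loading control and for normalization. Bands quantified by densitometry.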

| SMILES | IC50 [1] [µM] | IC50 (TC-32 [2]) [µM] | IC50 [3] [µM] | IC50 (SAOS-2) [µM] | IC50 (U2OS [4]) [µM] | IC50 [5] [µM] | IC50 [6] [µM] | IC50 [7] [µM] | IC50 [8] [µM] | IC50 (RD) [µM] | IC50 (SJRH30) [µM] | IC50 (143B) [µM] | IC50 (HOS) [µM] | IC50 [9] [µM] | IC50 (A 172) [µM] | IC50 (U-87 MG) [µM] | IC50 (A549) [µM] | IC50 at 48 h [10] [µM] | IC50 (HeLa) [µM] | IC50 (PC-3) [µM] | also measured |
| --- | --- | --- | --- | --- | --- | --- | --- | --- | --- | --- | --- | --- | --- | --- | --- | --- | --- | --- | --- | --- | --- |
| Nc1nc(Cl)nc2c1ncn2[C@@H]1O[C@H](COC(C(=O)O)C(=O)O)[C@@H](O)[C@@H]1F | 27 | 27 | 5.17 | ≥ 400 | ≥ 400 | 27 | 27 | 27 | 27 | > 400 | > 341 | > 341 | > 400 | > 341 | > 341 | > 400 | > 400 | > 341 | > 400 | > 400 | Kd (CD99 antigen [11]): 1.5 µM; Ka [12]: 1700 M⁻¹ s⁻¹; Kd (CD99 antigen [13]): 2467 10^-6/s; Activity [14]: Active; Activity (TC-32 [15]): Active; Activity (TC-32 [16]): Active; Activity (U2OS [17]): inactive; Activity (U2OS [18]): inactive; Activity (TC-32 [19]): Active; Activity (U2OS [20]): inactive |
| Nc1nc(-c2cccnc2)nc2c1ncn2[C@@H]1O[C@H](CO)[C@@H](O)[C@@H]1F | 45.1 | 58.7 | 19.9 | ≥ 400 | ≥ 400 | 60 | 60 | 60 | 60 | > 400 | > 368 | > 368 | > 400 | > 368 | > 400 | > 400 | > 400 | > 368 | > 400 | > 400 | Kd (CD99 antigen [11]): 1.8 µM; Ka [12]: 335 M⁻¹ s⁻¹; Kd (CD99 antigen [13]): 598.2 10^-6/s; Activity (TC-32 [21]): Active; Activity (TC-32 [22]): Active; Activity (U2OS [23]): inactive; Activity (U2OS [24]): inactive; Activity (TC-32 [25]): Active; Activity (U2OS [26]): inactive; Activity (TC-32 [27]): Non-Toxic |
